Bioassay records deposited in PubChem BioAssay by several laboratories.
Compounds with a hit are over-represented: about 1.6% of the library has one in this group of screens.
Cardio protect – myocardial damage modulation in H9c2 cells; H9c2 cardiomyocytes, H2O2 injury protection, ATPLite, 2 h; protection from H2O2 cell death, % at 20 µM; 360,000 compounds, 0.63% hits; AID 588492;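 active = compounds giving at least 50% protection of heart cells from peroxide-induced death in the single-dose screen, raw or plate-pattern-corrected value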
ARFGAP1 inh – inhibitors of rat ARFGAP1; inhibition, % at 16.5 µM; 360,000 compounds, 0.26% hits; AID 651572; Arfgap1-stimulated ARF1 GTP hydrolysis, GDP FP detection; Q62848;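 active = inhibition above a per-plate limit, mean inhibition of low control wells plus 3 SD, cut at about 25% in these data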
Target sequence (Q62848 1-136 limits assumed): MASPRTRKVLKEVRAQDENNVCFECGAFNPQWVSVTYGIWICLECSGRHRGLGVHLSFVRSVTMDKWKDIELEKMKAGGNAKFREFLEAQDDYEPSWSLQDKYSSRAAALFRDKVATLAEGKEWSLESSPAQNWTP
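material = rat Arfgap1 catalytic domain, aa 1-136 | also added = human ARF1(Δ1-17)-GTP substrate | compound dosing = one concentration, 16.5 µM, DMSO 1.26% | times = GTP hydrolysis reaction 2 h at 25 °C | measured by = FP, GDP Alexa 633 tracer displaced from anti-GDP antibody, 620/688 nm | evaluation = percent inhibition of Arfgap1-stimulated GTP hydrolysis | replication = single well per compound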
Neddyl block – cullin neddylation inhibition; P61081+Q13564; TR-FRET cullin neddylation, biochemical; inhibition, % at 25 µM; 360,000 compounds, 0.58% hits; in the data active = inhibition above about 36%
ASAP1 GAP inh – ASAP1 ArfGAP inhibition | 360,000 compounds, 0.19% hits | ASAP1-stimulated ARF1 GTP hydrolysis, GDP FP detection | Q9ULH1 | inhibition, % at 16.5 µM; in the data active = inhibition above about 25%
Target sequence (Q9ULH1 325-724 limits assumed): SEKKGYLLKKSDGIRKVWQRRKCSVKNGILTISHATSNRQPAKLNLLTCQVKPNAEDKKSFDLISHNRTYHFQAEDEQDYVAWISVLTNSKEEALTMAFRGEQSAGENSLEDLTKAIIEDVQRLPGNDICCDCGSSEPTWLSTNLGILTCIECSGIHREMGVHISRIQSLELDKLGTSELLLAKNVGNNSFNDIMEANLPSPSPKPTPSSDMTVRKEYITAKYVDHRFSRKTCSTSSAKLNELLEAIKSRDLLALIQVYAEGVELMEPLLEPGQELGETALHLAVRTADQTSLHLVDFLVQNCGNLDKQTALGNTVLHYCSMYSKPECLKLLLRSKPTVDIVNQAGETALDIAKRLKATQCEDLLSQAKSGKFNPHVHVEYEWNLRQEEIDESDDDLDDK
ASAP1 inh confirm – confirmation of human ASAP1 inhibitors | shares compounds with ASAP1 GAP inh | ASAP1-stimulated Arf1 GTPase, GDP fluorescence polarization | inhibition, % at 16.5 µM | 620 compounds, 37% hits | AID 624431;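 active = mean inhibition over triplicates exceeds the hit threshold derived for the earlier primary screening run, cut at about 25% in these data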
Of the large screens only hits and unclear results are named; the others gave an inactive call (follow-up assays come after a bar, where shown).

CNC(=S)N(CCc1c(C)[nH]c2ccc(C)cc12)Cc1cccs1	ASAP1 GAP inh 26 | ASAP1 inh confirm inactive
Cn1c(SCC(=O)NC2CCCC2)nc2c(c1=O)SCC2	ASAP1 GAP inh 28 | ASAP1 inh confirm inactive
Cc1ccc2nc(/C(C#N)=C\c3ccc([N+](=O)[O-])o3)[nH]c2c1	none
S=c1[nH]nc(Cc2cccs2)n1-c1ccccc1Cl	ASAP1 GAP inh 26 | ASAP1 inh confirm inactive
C=CCN(C/C(=N\O)c1sc(C(=O)OCC)nc1C)c1cccc(Br)c1	ASAP1 GAP inh 26 | ASAP1 inh confirm inactive
CCCC(=O)OC[C@H]1CN(C2CCCC2)S(=O)(=O)c2c(Oc3ccc(C(C)(C)C)cc3)cccc2O1	none (no result: Cardio protect, Neddyl block)
O=C(C=P(c1ccccc1)(c1ccccc1)c1ccccc1)c1ccccc1-c1ccccc1C(=O)C=P(c1ccccc1)(c1ccccc1)c1ccccc1	none
Cc1ccsc1C(=O)OCC(=O)NC1CCCCC1	ASAP1 GAP inh 29 | ASAP1 inh confirm inactive
O=C(NCc1cccc(F)c1)Nc1nnc([C@H]2C[C@H](O)[C@@H](CO)O2)s1	none
O=C1CN(C(=O)COc2ccccc2Cl)c2ccccc2N1	none
COC(=O)c1cc2c(c3c4cc(OC)ccc4n(S(=O)(=O)c4ccc(OC)cc4)c13)C(=O)N(Cc1ccccc1)C2	none (no result: Cardio protect, Neddyl block)
OCCCNc1cc(-c2ccnc(Nc3cccc(Cl)c3)n2)ccn1	ASAP1 GAP inh 27 (not shown: Neddyl block) | ASAP1 inh confirm inactive
CCOC(=O)c1sc(Nc2nc3c(OC)cccc3s2)nc1C	ASAP1 GAP inh 25 | ASAP1 inh confirm inactive
CCOc1ccc(CCNC(=O)CN2C(=O)NC(CCSC)C2=O)cc1OCC (stereo not drawn)	ASAP1 GAP inh 28 | ASAP1 inh confirm inactive
CC(Cc1cccs1)NC(=S)Nc1ccc(Cl)cc1 (stereo not drawn)	ASAP1 GAP inh 29 | ASAP1 inh confirm inactive
OCC[C@@H]1C[C@H](O)[C@@H](O)[C@@]2(OCc3cc(Cl)ccc32)O1	ASAP1 GAP inh 25 | ASAP1 inh confirm inactive
CC1=C(C(=O)N(C(C)C)C(C)C)CC(CC(=O)NCc2cccs2)C(=O)N1CCCN1CCCC1=O (stereo not drawn)	none
COc1ccccc1NS(=O)(=O)c1cc(NC(=O)/C=C/c2cccs2)ccc1N1CCOCC1	ASAP1 GAP inh 32 | ASAP1 inh confirm inactive
NS(=O)(=O)c1ccc(CCNc2nc3c(-c4cccc(F)c4)nnn3c3ccccc23)cc1	ASAP1 GAP inh 55 | ASAP1 inh confirm 88
O=C(NCc1ccccc1)C(c1ccco1)N1CCN(CCN2CCOCC2)CC1 (stereo not drawn)	none (no result: Cardio protect, Neddyl block)
COc1cc(OC)cc(C(=O)NCC2CCN(C(=O)C(=O)c3cccs3)CC2)c1	none (no result: Cardio protect, Neddyl block)
N#C/C(=C\c1ccc([N+](=O)[O-])o1)c1nc2ccccc2[nH]1	ASAP1 GAP inh 29 (no result: Cardio protect, Neddyl block) | ASAP1 inh confirm inactive
C[C@H](O)[C@@H]1C(=O)N2CCc3c([nH]c4c(-c5ccccc5)cccc34)[C@@H]2C[C@@H]1N(C)CC1CCCCC1	none (no result: Cardio protect, Neddyl block)
COc1ccc(-c2[nH]ncc2/C=N\NC(=O)c2ccc(Br)o2)cc1OC	ASAP1 GAP inh 25 | ASAP1 inh confirm inactive
O=C(Cc1ccccc1)O/N=C1\CCCc2ccccc21	ASAP1 GAP inh 26 | ASAP1 inh confirm inactive
C[C@@H]1ON(C)[C@H]2C[C@H]3c4[nH]c5c(-c6ccccc6F)cccc5c4CCN3C(=O)[C@@H]12	none (no result: Cardio protect, Neddyl block)
O=C1NC[C@H](CCCCN2C[C@H](Cc3ccccc3)N(Cc3ccccc3)C(=O)C2=O)N(CCC2CCCCC2)C1=O	none (no result: Cardio protect)
O=C(C1CCC(CNS(=O)(=O)c2ccccc2)CC1)N1CCCCC1 (stereo not drawn)	ASAP1 GAP inh 28 | ASAP1 inh confirm inactive
O=c1c2sccc2n(Cc2cc(=O)n3ccccc3n2)c(=O)n1-c1ccccc1	none
Cc1cc(C)n(/N=C/c2ccco2)c(=O)c1C#N	ASAP1 GAP inh 25 | ASAP1 inh confirm inactive
COc1ccccc1NS(=O)(=O)c1ccc(C)c(C(=O)Nc2cc(C)on2)c1	ASAP1 GAP inh 26 | ASAP1 inh confirm inactive
CCCCCCC12Cc3cc(OC)c(OC)cc3C(O1)c1c(cc(C)oc1=O)O2 (stereo not drawn)	none (no result: Cardio protect, Neddyl block)
CCCCn1c2nc3ccccc3nc2c2c(=O)n(CCC(C)C)cnc21	none
COc1ccc(-c2csc(NC(=O)c3ccccc3NS(=O)(=O)c3ccc(F)c(F)c3)n2)cc1	ASAP1 GAP inh 29 | ASAP1 inh confirm inactive
Cc1ccc(Nc2cc(C)c3c(O)cccc3n2)cc1C	ASAP1 GAP inh 30 | ASAP1 inh confirm inactive
CCc1ccc(CCOc2ccc(CC3SC(=O)NC3=O)cc2)nc1 (stereo not drawn)	ASAP1 GAP inh 25 | ASAP1 inh confirm inactive
C[C@@H]1CN(C(=O)OC(C)(C)C)CCN1c1ccc(N2CC[C@@H](O)C2)c(C#N)c1	none (no result: Cardio protect, Neddyl block)
CC1=C(SCc2ccccc2)C(=O)c2ccccc2C1=O	ASAP1 GAP inh 32 | ASAP1 inh confirm inactive
CCn1nc(NC(=O)c2ccncc2)c2cc3ccc(C)cc3nc21	ASAP1 GAP inh 25 | ASAP1 inh confirm inactive
COc1cc(N/N=C/c2ccccc2O)ncn1	none
Cc1cccnc1C1=NOC(Cc2ccccc2)C(=O)N1Cc1ccccc1F (stereo not drawn)	ASAP1 GAP inh 26 | ASAP1 inh confirm inactive
Cc1ccc(-c2[nH]nc(N)c2N=Nc2ccccc2C)cc1	ASAP1 GAP inh 27 | ASAP1 inh confirm inactive
CCCCNc1ccc2c(c1)OC[C@@H](Cc1ccccc1)NS2(=O)=O	none (no result: Cardio protect, Neddyl block)
CCc1ccc(OCC(=O)N2CCc3ccccc32)cc1	ASAP1 GAP inh 26 | ASAP1 inh confirm inactive
COc1cccc(-c2cnc3c(NC=O)cc(-c4ccc(N5CCN(C)CC5)cc4)cn23)c1	ASAP1 GAP inh 36 | ASAP1 inh confirm 76
CCCc1c(C(=O)N/N=C/c2c[nH]c3ccccc23)nnn1-c1nonc1N	none
O=C(N[C@H](Cc1ccccc1)C(=O)O)[C@H]1O[C@@H](n2ccc(=O)[nH]c2=O)[C@H](O)[C@@H]1O	none (no result: Cardio protect, Neddyl block)
Cc1cccc(N=Nc2c(N)n[nH]c2-c2ccc(Cl)cc2)c1	ASAP1 GAP inh 26 | ASAP1 inh confirm inactive
N#Cc1ccccc1OCC(=O)Nc1ccc2c(c1)OCO2	none
O=C1NC(=O)C(=O)N1	none
CCCCCCCCN1C(=O)[C@@H](CC(=O)N2CCSCC2)C[C@@]2(C(=O)OC)C1=C[C@H](C(C)(C)C)O[C@@H]2C	none (no result: Cardio protect, Neddyl block)
COc1ccccc1C(=O)NC(C)c1ccccc1 (stereo not drawn)	none
COC(=O)c1ccccc1NC1=C/C(=N\S(=O)(=O)c2cccs2)c2ccccc2C1=O	ASAP1 GAP inh 35 | ASAP1 inh confirm inactive
O=C(O)CN(c1ccccn1)S(=O)(=O)c1ccc(Cl)cc1	none
C[C@@H]1ON(C)[C@H]2C[C@H]3c4[nH]c5cccc(-c6cccc(F)c6)c5c4CCN3C(=O)[C@@H]12	none (no result: Cardio protect, Neddyl block)
O=c1c(-c2c(O)cc(O)c3c(=O)cc(-c4ccc(O)cc4)oc23)c(-c2ccc(O)cc2)oc2cc(O)cc(O)c12	ASAP1 GAP inh 25 (not shown: Neddyl block) | ASAP1 inh confirm 27
Cc1occc1-c1nnc(SCC(=O)NCc2cccs2)n1-c1ccc(F)cc1	ASAP1 GAP inh 26 | ASAP1 inh confirm inactive
O=C(Nc1ccc2ccccc2c1)C(=O)C1C(=O)Nc2ccccc21 (stereo not drawn)	ASAP1 GAP inh 25 (no result: Cardio protect, Neddyl block) | ASAP1 inh confirm inactive
COc1ccc(NC(=O)Cn2nnc(-c3ccccc3)c2COc2ccc(C(C)=O)cc2)cn1	none
O=C1Nc2c(Cl)cc(Cl)cc2C12Nc1ccccc1S2 (stereo not drawn)	none (no result: Cardio protect, Neddyl block)
